Test results reported in ChEMBL document CHEMBL1136108, “Benzoxazinones as PPARgamma agonists. part 1: SAR of three aromatic regions” (Bioorg Med Chem Lett, 2003).

Key:
[1] = biological target: T1, Peroxisome proliferator-activated receptor gamma (Homo sapiens) (UniProt P37231); assay: Functional potency was determined in pooled human preadipocytes by measurement of PPARg aP2 gene induction; assay type: cell-based
T1 sequence (whole entry): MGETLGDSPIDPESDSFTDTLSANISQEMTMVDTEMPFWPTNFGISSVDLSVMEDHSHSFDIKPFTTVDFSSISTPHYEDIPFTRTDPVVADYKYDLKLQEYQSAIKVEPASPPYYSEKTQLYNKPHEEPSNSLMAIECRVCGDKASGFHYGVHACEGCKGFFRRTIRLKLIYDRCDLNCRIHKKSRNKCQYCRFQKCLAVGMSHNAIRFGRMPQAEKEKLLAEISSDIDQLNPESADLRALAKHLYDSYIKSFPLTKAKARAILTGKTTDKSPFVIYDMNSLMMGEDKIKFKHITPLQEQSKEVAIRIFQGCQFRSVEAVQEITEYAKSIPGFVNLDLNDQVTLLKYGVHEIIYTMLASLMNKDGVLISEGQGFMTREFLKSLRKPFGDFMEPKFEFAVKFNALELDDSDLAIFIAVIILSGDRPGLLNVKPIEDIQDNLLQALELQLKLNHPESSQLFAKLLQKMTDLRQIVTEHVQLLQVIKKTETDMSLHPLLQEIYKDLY
In short: (§1)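 Pooled human preadipocytes treated with compound. Induction of the aP2 gene was quantified by a branched DNA technique. EC50 values are the mean of two experiments.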

[2] = biological target: T1, Peroxisome proliferator-activated receptor gamma (Homo sapiens); assay: Agonist activity determined in peroxisome proliferator activated receptor gamma using PPAR gamma-Gal4 Luciferase cotransfection assay; assay type: functional
In short: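 HEK293 cells grown in DMEM/F-12 with 10% FBS and glutamine, co-transfected (DMRIE-C) with PPARg-Gal4 receptor and Gal4-luciferase reporter DNA. Next day, medium switched to 5% charcoal-treated FBS; after 6 h cells seeded and incubated overnight at 37°C. Compound exposure 24 h at 37°C, 5% CO2; luciferase read by Steady-Glo. Values are the mean of two experiments.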

[3] = biological target: T1, Peroxisome proliferator-activated receptor gamma (Homo sapiens); assay: PPAR gamma mediated aP2 gene induction in pooled human preadipocytes; assay type: functional, cell-based; in short: as §1
[4] = Half life period in human liver microsome was determined; assay type: ADME; details: liver microsomes
[5] = Half life period in human hepatic S9 fraction was determined; assay type: ADME, subcellular; details: liver S9 fraction
Mus musculus = assay: Decrease in plasma glucose in db/db mice after 5 days of 30 mg/kg oral administration; assay type: functional
[6] = Half life period after administration (30 mg/kg) in rat; assay type: ADME, organism-based; details: in vivo
Rattus norvegicus [7] = assay: Area under curve (AUC0-24 h) after administration (30 mg/kg) in rat; assay type: ADME, organism-based; design: dose 30 mg/kg, time < 24 hr; details: in vivo
Rattus norvegicus [8] = assay: Oral bioavailability after administration (30 mg/kg) in rat; good; assay type: ADME, organism-based; details: in vivo

Row | Structure (SMILES) | Activity [1] [µM] | Activity [2] [µM] | other results
1 | O=C(O)Cc1ccccc1OCCC1Oc2ccccc2N(Cc2ccc(F)c(F)c2)C1=O (stereo not drawn) | 1.3 | 0.59 | 
2 | O=C(O)CCc1ccccc1OCCC1Oc2ccccc2N(Cc2ccc(Cl)cc2)C1=O (stereo not drawn) | > 10 | > 5 | 
3 | O=C(O)CCc1cccc(OCCC2Oc3ccccc3N(Cc3cccc(Cl)c3)C2=O)c1 (stereo not drawn) |  |  | Fold induction [3]: 5.6
4 | COc1ccc2c(c1)N(Cc1ccc(Cl)cc1)C(=O)C(CCOc1ccccc1CC(=O)O)O2 (stereo not drawn) | 6 | 1.8 | 
5 | O=C(O)Cc1ccccc1OCCC1Oc2ccccc2N(Cc2ccc(Cl)cc2)C1=O (stereo not drawn) | 2.1 | 1.3 | half-life [4]: > 0.833 h; half-life [5]: > 0.833 h; Glucose level (Mus musculus): 27%; half-life [6]: 20 h; AUC (Rattus norvegicus [7]): 308 µM·h; F (Rattus norvegicus [8]): Active
6 | O=C(O)c1ccccc1OCCC1Oc2ccccc2N(Cc2ccc(Cl)cc2)C1=O (stereo not drawn) | > 10 | > 5 | 
7 | O=C(O)Cc1ccccc1OCCC1Oc2ccccc2N(Cc2ccccc2)C1=O (stereo not drawn) | 4.6 | > 5 | 
8 | Cc1ccc(CN2C(=O)C(CCOc3ccccc3CC(=O)O)Oc3ccccc32)cc1 (stereo not drawn) | 5 | 2 | 
9 | O=C(O)Cc1ccccc1OCCC1Oc2cc3ccccc3cc2N(Cc2ccc(Cl)cc2)C1=O (stereo not drawn) | > 10 | > 5 | 
10 | O=C(O)Cc1cccc(OCCC2Oc3ccccc3N(Cc3ccc(Cl)cc3)C2=O)c1 (stereo not drawn) | > 10 | > 5 | 
11 | O=C(O)Cc1ccc(OCCC2Oc3ccccc3N(Cc3cccc(Cl)c3)C2=O)cc1 (stereo not drawn) |  |  | Fold induction [3]: 3.2
12 | CC(=O)c1ccc2c(c1)OC(CCOc1ccccc1CC(=O)O)C(=O)N2Cc1ccc(Cl)cc1 (stereo not drawn) | 6.2 | 1.8 | 
13 | O=C(O)Cc1ccccc1OCCC1Oc2ccccc2N(Cc2ccc(C(F)(F)F)cc2)C1=O (stereo not drawn) | 0.51 | 0.5 | 
14 | O=C(O)Cc1ccccc1OCCC1Oc2ccc(C(=O)O)cc2N(Cc2ccc(Cl)cc2)C1=O (stereo not drawn) | > 10 | > 5 | 
15 | O=C(O)Cc1ccccc1OCCC1Oc2ccccc2N(CCc2ccc(Cl)c(Cl)c2)C1=O (stereo not drawn) | > 10 | > 5 | 
16 | O=C(O)Cc1ccccc1OCCC1Oc2ccccc2N(Cc2ccc3c(c2)OCO3)C1=O (stereo not drawn) | 4.4 | 1.1 | 
17 | O=C(O)CCc1ccc(OCCC2Oc3ccccc3N(Cc3cccc(Cl)c3)C2=O)cc1 (stereo not drawn) |  |  | Fold induction [3]: 3.6
18 | O=C(O)Cc1cccc(OCCC2Oc3ccccc3N(Cc3cccc(Cl)c3)C2=O)c1 (stereo not drawn) | > 10 | > 5 | Fold induction [3]: 5.5
19 | COc1ccc(CN2C(=O)C(CCOc3ccccc3CC(=O)O)Oc3ccccc32)cc1 (stereo not drawn) | 5.4 | 0.52 | 
20 | O=C(O)Cc1ccccc1OCCC1Oc2cc(F)ccc2N(Cc2ccc(Cl)cc2)C1=O (stereo not drawn) | > 10 | > 5 | 
21 | Cc1ccc2c(c1)OC(CCOc1ccccc1CC(=O)O)C(=O)N2Cc1ccc(Cl)cc1 (stereo not drawn) | 4.2 | 2.1 | 
22 | O=C(O)Cc1ccccc1OCCC1Oc2ccccc2N(Cc2ccc(F)cc2)C1=O (stereo not drawn) | 3.2 | 1.1 | 
23 | CN(CCOc1ccc(CC2SC(=O)NC2=O)cc1)c1ccccn1 (stereo not drawn) | 0.12 |  | 
24 | O=C(O)Cc1ccccc1OCCC1Oc2ccccc2N(Cc2ccc(Cl)c(Cl)c2)C1=O (stereo not drawn) | 2.6 | 0.96 | 
25 | O=C(O)Cc1ccccc1OCCC1Oc2ccccc2N(c2ccc(Cl)c(Cl)c2)C1=O (stereo not drawn) | 5.9 | 0.57 | 
26 | O=C(O)Cc1ccccc1OCCC1CN(Cc2ccc(Cl)c(Cl)c2)c2ccccc2O1 (stereo not drawn) | > 10 | > 5 | 
27 | O=C(O)Cc1ccccc1OCCC1Oc2ccccc2N(Cc2cccc(Cl)c2)C1=O (stereo not drawn) | 2.4 | 1.9 | Fold induction [3]: 6.2
